Source: ChEMBL document CHEMBL3580541, “Mebamamides A and B, Cyclic Lipopeptides Isolated from the Green Alga Derbesia marina” (J Nat Prod, 2015)
Calls of active or inactive are those of the source. The calls are words filed in the database; no cut-off is given here.

Legend:
HeLa [1] = assay: Cytotoxicity against human HeLa cells after 72 hrs by Trypan blue dye exclusion assay; format: functional, cell-based; conditions: in the assay text read “MTT assay” for “Trypan blue dye exclusion assay”
Outline: (§1)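 MTT read-out of proliferation. HeLa cells were grown in supplemented DMEM with 10% heat-inactivated FBS, seeded at 2 × 10^4 cells/well and cultured overnight. HL60 cells were grown in supplemented RPMI with 10% FBS and seeded at 1 × 10^5 cells/well. Compounds were added at 0.1−100 μM and incubated 72 h at 37 °C, 5% CO2.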

HL-60 [2] = assay: Cytotoxicity against human HL60 cells after 72 hrs by Trypan blue dye exclusion assay; format: functional, cell-based; conditions: HL-60, 72 h, in the assay text read “MTT assay” for “Trypan blue dye exclusion assay”; outline: as §1
HL-60 [3] = assay: Induction of cell adhesion in human HL60 cells at 100 uM measured upto 72 hrs by hemocytometry; format: functional, cell-based
Outline: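 HL60 cells were seeded at 1 × 10^5 cells/well in 200 μL medium and given 100 μM compound; TPA at 16 nM served as comparator. Both fractions were counted by hemocytometer. Means ± SD of quadruplicate determinations.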

HeLa [4] = assay: Cytotoxicity against human HeLa cells at 100 uM after 72 hrs by Trypan blue dye exclusion assay; format: functional, cell-based; conditions: in the assay text read “MTT assay” for “Trypan blue dye exclusion assay”; outline: as §1
HL-60 [5] = assay: Cytotoxicity against human HL60 cells at 100 uM after 72 hrs by Trypan blue dye exclusion assay; format: functional, cell-based
Outline: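 HL60 cells were seeded at 1 × 10^5 cells/well in 24-well plates and exposed to 100 μM compound for 72 h. They were then stained with 0.8 mg/mL trypan blue. Viability was determined by counting stained (dead) cells.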

HL-60 [6] = assay: Induction of human HL60 cell differentiation into macrophages at 100 uM after 72 hrs by May-Giemsa staining based microscopy; format: functional
Outline: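 Differentiation was judged by morphology. HL60 cells were seeded at 2 × 10^4 cells/well in 200 μL medium, treated 72 h with 100 μM compound or 16 nM TPA, washed once in PBS, stained with May−Giemsa and examined by light microscopy.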

HL-60 [7] = assay: Induction of human HL60 cell phagocytotic activity at 100 uM after 48 hrs by trypan based fluorescent microscopy; format: functional
Outline: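 Phagocytosis was run with a commercial kit. HL60 cells were seeded at 2 × 10^4 cells/well in 200 μL medium, given 20 μL FITC-conjugated latex bead suspension plus 100 μM compound or 16 nM TPA, incubated 48 h and examined by fluorescence microscopy.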

HL-60 [8] = assay: Induction of human HL60 cell differentiation into macrophages at 16 nM after 72 hrs by May-Giemsa staining based microscopy; format: functional
Outline: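 HL60 cells were grown in RPMI with 10% heat-inactivated FBS, penicillin/streptomycin, amphotericin and L-glutamine at 37 °C in 5% CO2. They were seeded at 2 × 10^4 cells/well and treated for 72 h. Cells were washed once in PBS, stained with May–Giemsa, and examined by light microscopy for macrophage-like morphology.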

HL-60 [9] = assay: Induction of human HL60 cell phagocytotic activity at 16 nM after 48 hrs by trypan based fluorescent microscopy; format: functional
Outline: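 HL60 cells were seeded at 2 × 10^4 cells/well. FITC-conjugated latex beads and agent were added together, with TPA at 16 nM as the reference, and cells were incubated for 48 h. Uptake was assessed by fluorescence microscopy using a commercial phagocytosis kit run per the manufacturer's protocol.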

| SMILES | IC50 (HeLa [1]) [µM] | IC50 (HL-60 [2]) [µM] | Activity (HL-60 [3]) | growth inhibition (GI) (HeLa [4]) | growth inhibition (GI) (HL-60 [5]) | Activity (HL-60 [6]) | Activity (HL-60 [7]) | Activity (HL-60 [8]) | Activity (HL-60 [9]) |
| --- | --- | --- | --- | --- | --- | --- | --- | --- | --- |
| CC(=O)O[C@@H](CCCC[C@@H](O)CC(=O)N[C@H](CO)C(=O)N[C@@H](CC(C)C)C(=O)N1CCC[C@H]1C(=O)N[C@H](C)C(=O)N[C@@H]1C(=O)N[C@H](Cc2ccccc2)C(=O)N2CCC[C@H]2C(=O)N[C@H](CC(C)C)C(=O)N[C@@H](C(C)C)C(=O)O[C@@H]1C)C(C)C | 48 | 19 | inactive | – | – | – | – | – | – |
| CC(C)C[C@H](NC(=O)[C@@H](CO)NC(=O)C[C@H](O)CCCC[C@H](O)C(C)C)C(=O)N1CCC[C@H]1C(=O)N[C@H](C)C(=O)N[C@@H]1C(=O)N[C@H](Cc2ccccc2)C(=O)N2CCC[C@H]2C(=O)N[C@H](CC(C)C)C(=O)N[C@@H](C(C)C)C(=O)O[C@@H]1C | – | – | Active | inactive | inactive | Active | Active | – | – |
| CCCCCCCCCCCCCC(=O)O[C@@H]1[C@@H](C)[C@@]2(O)[C@@H](C=C(CO)C[C@]3(O)C(=O)C(C)=C[C@@H]23)[C@@H]2C(C)(C)[C@]12OC(C)=O | – | – | – | – | – | – | – | Active | Active |
